Data as given in ChEMBL document CHEMBL5647697, “Akt inhibition synergizes with polycomb repressive complex 2 inhibition in the treatment of multiple myeloma” (2019).
The source made the active and inactive calls. No cut-off for these calls is given here.

Tests used:
MM1.S [1] = test: Cytotoxicity against human MM1.S cells assessed as reduction in cell viability at 0.3125 to 10 micromol/L after 48 hrs by MTS assay; assay type: functional, cell-based; details: dose 0.3125-10 µmol/L
How it was run: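 Seven myeloma lines (MM.1S, H929, OPM2/BTZ among them) exposed to TAS-117 at increasing concentrations up to 10 μmol/L for 48 h. Viability read by MTS against an untreated control; mean ± SD of triplicates.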

MM1.S [2] = test: Downregulation of EZH2 mRNA expression in human MM1.S cells at 0.3 to 3 micromol/L after 24 hrs by qRT-PCR analysis; assay type: functional, cell-based; details: dose 0.3-3 µmol/L
How it was run: (§1)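 MM.1S and H929 cells given TAS-117 at the indicated doses for 24 h. mRNA measured by RT-qPCR, fold change after normalization to GAPDH; SD of triplicates; significance versus untreated control.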

MM1.S [3] = test: Downregulation of E2F1 mRNA expression in human MM1.S cells incubated at 0.3 to 3 micromol/L for 24 hrs by qRT-PCR analysis; assay type: functional, cell-based; details: dose 0.3-3 µmol/L; how it was run: as §1
NCI-H929 [4] = test: Downregulation of E2F1 mRNA expression in human NCI-H929 cells incubated at 0.3 to 3 micromol/L for 24 hrs by qRT-PCR analysis; assay type: functional, cell-based; details: dose 0.3-3 µmol/L; how it was run: as §1
NCI-H929 [5] = test: Downregulation of E2F1 protein expression in human NCI-H929 cells incubated at 0.3 to 3 micromol/L for 48 hrs by Western blot analysis; assay type: functional, cell-based; details: dose 0.3-3 µmol/L
How it was run: (§2)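 MM.1S and H929 cells given TAS-117 at the indicated doses for 48 h. Protein levels assessed by immunoblot.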

OPM-2/BTZ [6] = test: Downregulation of E2F1 mRNA expression in human OPM-2/BTZ cells incubated at 0.3 to 3 micromol/L for 48 hrs by qRT-PCR analysis; assay type: functional, cell-based; details: dose 0.3-3 µmol/L
MM1.S [7] = test: Downregulation of CDK1 protein expression in human MM1.S cells incubated at 0.3 to 3 micromol/L for 48 hrs by Western blot analysis; assay type: functional, cell-based; details: dose 0.3-3 µmol/L; how it was run: as §2
OPM-2/BTZ [8] = test: Downregulation of phospho-Rb protein expression in human OPM-2/BTZ cells incubated at 0.3 to 3 micromol/L for 48 hrs by Western blot analysis; assay type: functional, cell-based; details: dose 0.3-3 µmol/L
MM1.S [9] = test: Synergistic activity against human MM.1S cells assessed as combination index […] at 0.25 uM incubated for 48 hrs by […]; assay type: functional
How it was run: (§3)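 Cells were exposed to the EZH2/EZH1 inhibitor (UNC1999 or GSK126) for 72 h in total, with the Akt inhibitor added for the last 48 h. Viability was read by MTS assay relative to untreated control cells, in triplicate. The combination index for each dose pair came from isobologram analysis.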

NCI-H929 [10] = test: Synergistic activity against human NCI-H929 cells assessed as combination index preincubated in presence of 2.5 uM UNC1999 […] at 0.5 uM incubated for 48 hrs by […]; assay type: functional; how it was run: as §3
NCI-H929 [11] = test: Synergistic activity against human NCI-H929 cells assessed as combination index […] at 0.25 uM incubated for 48 hrs by […]; assay type: functional; how it was run: as §3
NCI-H929 [12] = test: Synergistic activity against human NCI-H929 cells assessed as combination index preincubated in presence of 2.5 uM GSK126 […] at 0.125 uM incubated for 48 hrs by […]; assay type: functional; how it was run: as §3
NCI-H929 [13] = test: Synergistic activity against human NCI-H929 cells assessed as combination index […] at 0.5 uM incubated for 48 hrs by […]; assay type: functional; how it was run: as §3
OPM-2/BTZ [14] = test: Synergistic activity against human OPM-2/BTZ cells assessed as combination index preincubated in presence of 2.5 uM GSK126 for 72 hrs followed by compound addition at 1 uM incubated for 48 hrs by MTT assay; assay type: functional
OPM-2 [15] = test: Synergistic activity against human OPM-2 cells assessed as combination index preincubated in presence of 2.5 uM GSK126 for 72 hrs followed by compound addition at 5 uM incubated for 48 hrs by MTT assay; assay type: functional
MM1.S [16] = test: Induction of apoptosis in human MM1.S cells assessed as necrotic cells at 2 micromol/L incubated for 12 hrs by annexin V/PI staining based flow cytometry (reference value: 0.17%); assay type: functional; details: dose 2 µmol/L, at 2 µM
MM1.S [17] = test: Downregulation of EZH2 mRNA expression in human MM1.S cells transduced with EZH1 at 0.3 micromol/L after 24 hrs by qRT-PCR analysis; assay type: functional, cell-based; details: dose 0.3 µmol/L
How it was run: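 EZH1-shRNA or shLuc lentivirus-transduced MM.1S cells treated with TAS-117 at the indicated doses for 24 h. EZH2 mRNA by RT-qPCR, fold change normalized to GAPDH.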

NCI-H929 [18] = test: Upregulation of BIM mRNA expression in human NCI-H929 cells at 1 micromol/L after 24 hrs by qRT-PCR analysis; assay type: functional, cell-based; details: dose 1.0 µmol/L
How it was run: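 Cells were exposed to 1 μmol/L TAS-117 for 24 h. mRNA of FOXO3, FOXO4, BIM and CDKN1B was measured by qRT-PCR in H929 cells. Fold change is relative to the untreated control after normalization to GAPDH. Data are SD of triplicates.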

MM1.S [19] = test: Upregulation of CDKN1B mRNA expression in human MM1.S cells at 1 micromol/L after 24 hrs by qRT-PCR analysis; assay type: functional, cell-based; details: dose 1.0 µmol/L
MM1.S [20] = test: Upregulation of FOXO3 in human MM1.S cells assessed as enhanced nuclear accumulation at 0.5 micromol/L after 24 hrs by immunofluorescence staining; assay type: functional, cell-based; details: dose 0.5 µmol/L
How it was run: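 MM.1S and H929 cells were treated with or without 0.5 μmol/L TAS-117 for 24 h. Cells were immunostained with anti-FOXO3. Jurkat cells served as positive control and cells without primary antibody as negative control. Read-out was the average fluorescence intensity of the nuclear FOXO3 fraction versus untreated cells.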

OPM-2 [21] = test: Synergistic activity against human OPM-2 cells assessed as combination index preincubated in presence of 1.25 uM UNC1999 for 72 hrs followed by compound addition at 2.5 uM incubated for 48 hrs by MTT assay; assay type: functional
NCI-H929 [22] = test: Induction of apoptosis in human NCI-H929 cells assessed as late apoptotic cells at 5 micromol/L incubated for 48 hrs by annexin V/PI staining based flow cytometry (reference value: […]%); assay type: functional; details: dose 5 µmol/L
NCI-H929 [23] = test: Induction of apoptosis in human NCI-H929 cells assessed as late apoptotic cells at 2 micromol/L incubated for 12 hrs by annexin V/PI staining based flow cytometry (reference value: […]%); assay type: functional; details: dose 2 µmol/L
NCI-H929 [24] = test: Induction of apoptosis in human NCI-H929 cells assessed as early apoptotic cells at 2 micromol/L incubated for 12 hrs by annexin V/PI staining based flow cytometry (reference value: 0.37%); assay type: functional; details: dose 2 µmol/L, at 2 µM
OPM-2/BTZ [25] = test: Upregulation of EZH1 mRNA expression in human OPM-2/BTZ cells at 0.03 to 3 micromol/L after 6 to 48 hrs by qRT-PCR analysis; details: dose 0.03-3 µmol/L, time 6-48 hrs
MM1.S [26] = test: Downregulation of EZH2 mRNA expression in human MM1.S cells in presence of 5 micromol/L UNC1999 for 72 hrs followed by compound addition at 2 micromol/L incubated for 24 hrs by qRT-PCR analysis; details: dose 2.0 µmol/L

C[C@]1(O)C[C@@](N)(c2ccc(-c3nc4n(c3-c3ccccc3)COc3ccncc3-4)cc2)C1 [PIFUSERTIB]
Activity (MM1.S [1]): Active | Activity (MM1.S [2]): Active | Activity (MM1.S [3]): Active | Activity (NCI-H929 [4]): Active | Activity (NCI-H929 [5]): Active | Activity (OPM-2/BTZ [6]): Active | Activity (MM1.S [7]): Active | Activity (OPM-2/BTZ [8]): Active | CI (MM1.S [9]): 0.826 | CI (NCI-H929 [10]): 0.807 | CI (NCI-H929 [11]): 0.712 | CI (NCI-H929 [12]): 4.094 | CI (NCI-H929 [13]): 4.395 | CI (OPM-2/BTZ [14]): 0.359 | CI (OPM-2 [15]): 6.9 | Activity (MM1.S [16]): 0.23% | Activity (MM1.S [17]): Active | Activity (NCI-H929 [18]): Active | Activity (MM1.S [19]): Active | Activity (MM1.S [20]): Active | CI (OPM-2 [21]): 1.51 | Activity (NCI-H929 [22]): 6.81% | Activity (NCI-H929 [23]): 3.42% | Activity (NCI-H929 [24]): 4.49% | Activity (OPM-2/BTZ [25]): Dose-Dependent Effect | Activity (MM1.S [26]): Active
